Measurements of several laboratories.
Each line is one published result; the experiments were not run side by side. Converted amounts (≈) assume the structure as drawn.

O=c1oc2c(O)c(O)cc3c(=O)oc4c(O)c(O)cc1c4c23 gave an MIC of 100 µg/mL (≈ 331 µM) (Streptococcus mutans; microbial growth, broth dilution; 24 h).
The inhibition of C[C@H](N)C(=O)Nc1ccccc1/N=c1\cc(-c2ccc3c(c2)OCCO3)oc2cc(F)ccc12 is reported as 5.4% (HCT-116; cell growth or viability, CCK-8; 1 µM).
For C[C@H](Nc1ccc2c(c1)OCCn1cc(N3C(=O)OC[C@H]3C(F)F)nc1-2)C(N)=O, the EC50 was 87.8 nM (KYSE-510; cell growth or viability, ATP luminescence; 5 days).
With NCCCC(=O)Nc1ccccc1/N=c1\cc(-c2ccc3c(c2)OCO3)oc2ccccc12 the inhibition was 6.97% (HCT-116; cell growth or viability, CCK-8; 1 µM).
CCOc1ccc(Nc2c3c(nc4ccccc24)CCC3)cc1 has an IC50 of 640 nM (Leishmania infantum; parasite growth, MTT; promastigote).
C=C[C@]1(C)C[C@@H](OC(=O)CS[C@@H]2C[C@H]3CC[C@@H](C2)N3C)[C@]2(C)[C@H](C)CC[C@]3(CCC(=O)[C@H]32)[C@@H](C)[C@@H]1O gave an MIC90 of 0.0312 µg/mL (≈ 0.0604 µM) (Streptococcus pyogenes; microbial growth; clinical isolate).
With NCCC(=O)Nc1ccc(/N=c2\cc(-c3ccc4c(c3)OCO4)oc3ccccc23)cc1 the inhibition was 12.2% (HCT-116; cell growth or viability, CCK-8; 1 µM).
With O=C(O[C@@H]1O[C@@H]2COC(=O)c3cc(O)c(O)c(O)c3-c3c(cc(O)c(O)c3O)C(=O)O[C@H]([C@H]1O)[C@@H]2O)c1cc(O)c(O)c(O)c1 the MIC was 200 µg/mL (≈ 315 µM) (Streptococcus mutans; microbial growth, broth dilution; 24 h).
For COCCC(=O)Nc1ccccc1/N=c1\cc(-c2ccc3c(c2)OCO3)oc2ccccc12, the inhibition was 7.96% (HCT-116; cell growth or viability, CCK-8; 1 µM).
With c1ccc(Oc2ccc(Nc3c4c(nc5ccccc35)CCC4)cc2)cc1 the IC50 was 530 nM (Leishmania infantum; parasite growth, MTT; promastigote).
With O=C1OC[C@H]2OC(O)[C@H](O)[C@@H](O)[C@@H]2OC(=O)c2cc(O)c(O)c(O)c2-c2c(O)c(O)c3oc(=O)c4c(c(O)c(O)c5oc(=O)c2c3c54)-c2c1cc(O)c(O)c2O (mixture of isomers) the inhibition zone was 15 mm (Streptococcus mutans; microbial growth, disc diffusion; 500 µg/disc).
For COc1ccc(NC(=O)Nc2ccc(-c3cn(Cc4ccc(Cl)cc4)nn3)cc2)cc1, the viability was 87.3% (PC-9; cell growth or viability, CCK-8; 50 µM, 72 h).
C[C@@H]1[C@H](O)[C@@H](C)/C=C/C=C/C=C/C=C/C=C/C=C/C=C/[C@H](O[C@@H]2O[C@H](C)[C@@H](O)[C@H](N)[C@@H]2O)C[C@@H]2O[C@](O)(C[C@@H](O)C[C@@H](O)[C@H](O)CC[C@@H](O)C[C@@H](O)CC(=O)O[C@H]1C)C[C@H](O)[C@H]2C(=O)O gave an EC50 of 1500 nM (Leishmania infantum; parasite growth, MTT; promastigote).
With Cc1nc(Nc2ncc(C(=O)Nc3c(C)cccc3Cl)s2)cc(N2CC[C@H](O)C2)n1 the inhibition was 32% (JVM13; cell growth or viability, ATP luminescence; 10 µM, 72 h).
The MIC of Oc1cc(O)c2c(c1)O[C@H](c1cc(O)c(O)c(O)c1)[C@@H](O)C2 is reported as 100 µg/mL (≈ 327 µM) (Streptococcus mutans; microbial growth, broth dilution; 24 h).
The MIC90 of CC1(C)S[C@@H]2[C@H](NC(=O)[C@H](N)c3ccccc3)C(=O)N2[C@H]1C(=O)O is reported as 0.5 µg/mL (≈ 1.43 µM) (Streptococcus pyogenes; microbial growth; clinical isolate).
NCC(=O)Nc1ccccc1/N=c1\cc(-c2ccc3c(c2)OCO3)oc2ccccc12 gave an inhibition of 4.94% (HCT-116; cell growth or viability, CCK-8; 1 µM).
The MBC of C[C@@H]1O[C@@H](OC[C@H]2O[C@@H](Oc3c(-c4ccc(O)c(O)c4)oc4cc(O)cc(O)c4c3=O)[C@H](O)[C@@H](O)[C@@H]2O)[C@H](O)[C@H](O)[C@H]1O is reported as 400 µg/mL (≈ 655 µM) (Streptococcus mutans; microbial killing, broth dilution).
